According to ChEMBL document CHEMBL5674882, “Benzolactam-related compounds promote apoptosis of HIV-infected human cells via protein kinase C-induced HIV latency reversal” (J Biol Chem, 2019):
Activity calls are given as the source filed them. No cut-off for these calls is given here.

Legend:
[1] = biological target: T1, Protein kinase C (PKC) (Homo sapiens) (UniProt O94806+P41743+P17252+P05129+Q05655+P05771+Q05513+Q02156+P24723+Q15139+Q04759); assay: (§1) Activation of PKC in human ACH-2 cells infected with latent HIV-1 assessed as reversal of HIV-1 latency by measuring increase in p24 antigen level incubated for 48 hrs by chemiluminescent enzyme immunoassay; assay type: cell-based; conditions: ACH-2 cell line, filed as activator
Protein kinase C (PKC) = assay: as §1; assay type: cell-based; conditions: ach-2 cell line
[2] = biological target: T1, Protein kinase C (PKC) (Homo sapiens); assay: Activation of PKC in human J-Lat 10.6 cells infected with latent HIV-1 assessed as reversal of HIV-1 latency by measuring increase of GFP-positive cells at 100 to 400 nM in presence of 1 uM SAHA incubated for 24 hrs by flow cytometry; assay type: cell-based; conditions: filed as activator, dose 100-400 nM
[3] = biological target: T1, Protein kinase C (PKC) (Homo sapiens); assay: Activation of PKC in human J-Lat 10.6 cells infected with latent HIV-1 assessed as reversal of HIV-1 latency by measuring increase of GFP-positive cells at 100 to 400 nM in presence of 10 nM Panobinostat incubated for 24 hrs by flow cytometry; assay type: cell-based; conditions: filed as activator, dose 100-400 nM
[4] = biological target: T1, Protein kinase C (PKC) (Homo sapiens); assay: Activation of PKC in human ACH-2 cells infected with latent HIV-1 assessed as reversal of HIV-1 latency by measuring increase in p24 antigen level at 5 to 50 nM incubated for 48 hrs in presence of 100 nM GSK525762A by chemiluminescent enzyme immunoassay; assay type: cell-based; conditions: ACH-2 cell line, dose 5-50 nM
How it was run: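 ACH-2 cells treated 48 h with 5–50 nM of the test agent, alone or combined with 100 nM GSK525762A (BRD4 inhibitor). Supernatant p24 measured by chemiluminescent immunoassay. Synergy or antagonism scored with the Bliss independence model (Δfaxy >0 synergy, <0 antagonism). Three independent experiments, mean ± S.D.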

[5] = biological target: T1, Protein kinase C (PKC) (Homo sapiens); assay: Synergistic activation of PKC in CD4+ T-cells purified from HIV-infected patient assessed as increase in transcription of HIV mRNA at 1 uM incubated for 24 hrs in presence of 1 uM JQ1 by qRT-PCR method; assay type: cell-based; conditions: CD4+ T cell, filed as activator
How it was run: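 CD4+ T-cells purified from PBMC of patients on cART for at least 5 years with plasma viral load <20 copies/ml. Cells plated at 2.5 × 10^6 cells/ml and treated 24 h, alone or with 1 μm JQ1. Intracellular HIV RNA measured by qRT-PCR against a plasmid standard curve, normalised per ng input RNA, relative to untreated cells. Synergy assessed by Bliss independence model.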

U1 = assay: Induction of apoptosis in human U1 cells at 1 uM incubated for 48 hrs after pre-incubated for 2 hrs with 20 uM caspase inhibitor Q-VD-Oph by propidium iodide/annexin-V staining based flow cytometry relative to compound alone control; assay type: functional; parameters: scale not given: the % may be the effect or the level left
How it was run: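 ACH-2 or U1 cells pretreated 2 h with 20 µM pan-caspase inhibitor Q-VD-Oph, then exposed to 1 µM compound for 48 h. Annexin-V/PI staining by flow cytometry; apoptotic proportions compared with and without Q-VD-Oph. Mean ± S.D.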

[6] = biological target: T1, Protein kinase C (PKC) (Homo sapiens); assay: Activation of PKC in CCL19-induced human CD4+ T-cells infected with latent HIV-1 assessed as reversal of HIV-1 latency by measuring increase in p24 antigen level at 1 uM incubated for 48 hrs by chemiluminescent enzyme immunoassay; assay type: cell-based; conditions: CD4+ T cell, filed as activator
CD4+ T cell = assay: Induction of apoptosis in CCL19-induced human CD4+ T-cells infected with latent HIV-1 assessed as caspase-3 activation at 1 uM incubated for 48 hrs by FACS; assay type: functional, cell-based
How it was run: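 Latency model: healthy-donor CD4+ T-cells given 100 nM CCL19 for 2 days, infected with HIV-1 NL4-3, kept 5 days in IL-2. Stimulated 2 days with 1 µM drug or 100 nM PMA plus 2 µM ionomycin. Cells fixed and permeabilized, co-stained with anti-p24 and anti-active caspase-3 mAbs; active caspase-3 read by flow cytometry separately in p24+ and p24− cells. Two donors.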

[7] = biological target: T1, Protein kinase C (PKC) (Homo sapiens); assay: Activation of PKC in human J-Lat 6.3 cells infected with latent HIV-1 assessed as reversal of HIV-1 latency by measuring increase of GFP-positive cells at 10 uM in presence of pan-PKC inhibitor Go-6983 incubated for 24 hrs by flow cytometry; assay type: cell-based
How it was run: (§2)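 J-Lat 6.3 cells pretreated 3 h with a PKC inhibitor: Gö 6983 1 µM, Gö 6976 1 µM, GF 109203X 1 µM, PKCθ/δ inhibitor 10 µM, or Rottlerin 1 µM. Then exposed to 10 µM compound for 24 h; GFP-positive cells counted by flow cytometry. Mean ± S.D.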

[8] = biological target: T1, Protein kinase C (PKC) (Homo sapiens); assay: Activation of PKC in human J-Lat 6.3 cells infected with latent HIV-1 assessed as reversal of HIV-1 latency by measuring increase of GFP-positive cells at 10 uM in presence of PKC alpha/beta/gamma inhibitor GF109203X incubated for 24 hrs by flow cytometry; assay type: cell-based; how it was run: as §2
[9] = Toxicity in human CD4+ T-cells assessed as elevation of supernatant cytokine concentrations of IL-13 incubated for 24 hrs by bead-based immunoassay; conditions: cd4+ t cell
How it was run: (§3)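 Purified CD4+ T-cells from healthy donors treated 24 h with 1 μm drug, 1 μm JQ1, or the combination. IL-2, IL-5, IL-6, IL-13, TNFα and IFN-γ in supernatants measured by flow-cytometry bead-based Th1/Th2 immunoassay. Run in duplicate.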

[10] = Toxicity in human CD4+ T-cells assessed as increase in ratio of CD25+ cells incubated for 24 hrs by flow cytometry; assay type: cell-based; conditions: cd4+ t cell
How it was run: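 Primary CD4+ T-cells from healthy donors treated with drug for 24 h. Cells stained with anti-CD25 and anti-CD69 antibodies (plus CD3, CD4, HLA-DR) for 30 min on ice, then marker-positive proportions quantified by flow cytometry.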

[11] = Toxicity in human CD4+ T-cells assessed as elevation of supernatant cytokine concentrations of IL-2 incubated for 24 hrs by bead-based immunoassay; conditions: cd4+ t cell; how it was run: as §3
[12] = Toxicity in human CD4+ T-cells assessed as elevation of supernatant cytokine concentrations of TNFalpha incubated for 24 hrs by bead-based immunoassay; conditions: cd4+ t cell; how it was run: as §3
[13] = Toxicity in human CD4+ T-cells assessed as elevation of supernatant cytokine concentrations of IL-2 incubated for 24 hrs in presence of JQ1 by bead-based immunoassay; conditions: cd4+ t cell; how it was run: as §3
[14] = Toxicity in human CD4+ T-cells assessed as elevation of supernatant cytokine concentrations of IL-6 incubated for 24 hrs in presence of JQ1 by bead-based immunoassay; conditions: cd4+ t cell; how it was run: as §3
[15] = Toxicity in human CD4+ T-cells assessed as increase in dead cells at 1 uM in presence of JQ1; assay type: cell-based; conditions: cd4+ t cell
How it was run: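 Primary cells exposed 24 h to 1 μm drug, 1 μm JQ1, or both (1 μm each). Dead cells scored by propidium iodide staining.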

J-Lat 6.3 = assay: Induction of apoptosis in human J-Lat 6.3 cells assessed as caspase-3 activation at 1 uM incubated for 24 hrs by flow cytometry; assay type: functional
How it was run: (§4)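 Cells fixed in 1% paraformaldehyde, permeabilized, stained 30 min on ice with anti-active caspase-3 mAb, and analysed by flow cytometry. Three independent experiments.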

Jurkat = assay: Induction of apoptosis in human Jurkat cells assessed as caspase-3 activation at 1 uM incubated for 24 hrs by flow cytometry; assay type: functional; how it was run: as §4

For `CCCCCCCCCCc1ccc2c(c1)N(C)[C@@H](C(C)C)C(=O)N[C@H](CO)C2`, the Activity [1] was “Dose-Dependent Effect”, the EC50 (Protein kinase C (PKC)) was 25 nM and the Activity [2] was “Active”. For the same compound, the Activity [3] was “Active”, the Activity [4] was “inactive” and the fold change (FC) [5] was 13.2. The Activity (U1) was 20%, the Activity [6] was “Active” and the Activity (CD4+ T cell) was “Active”. The Activity [7] was “inactive”, the Activity [8] was “inactive” and the Activity [9] was “Toxic”. For the same compound, the Activity [10] was “Non-Toxic”, the Activity [11] was “Toxic” and the Activity [12] was “Toxic”. For the same compound, the Activity [13] was “Non-Toxic”, the Activity [14] was “Non-Toxic” and the Activity [15] was “Non-Toxic”. It also gave an Activity (J-Lat 6.3) of 12.2% and an Activity (Jurkat) of 2.63%.
